Source: ChEMBL document CHEMBL3399929 (Bioorg Med Chem, 2015)
Values after ≈ are worked out from the molar mass of the structure shown. Active and inactive are the calls of the source. No cut-off for these calls is given here.

Columns and labels:
[1] = Clearance in Sprague-Dawley rat at 1 mg/kg, iv; type: ADME, organism-based; set-up: dose 1 mg/kg, route intravenous; settings: in vivo
In short: (§1)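 Male Sprague–Dawley rats (250 ± 25 g) each received a single oral dose of 10 mg/kg or an intravenous dose of 1 mg/kg. Plasma concentration–time profiles were obtained with three rats per time point. Parameters were calculated with a two-compartmental model, and values are averages of three rats. Cmax is given as mean ± SEM.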

Aspergillus fumigatus = test: Antifungal activity against Aspergillus fumigatus at 50 ug/ml; type: functional, organism-based
[2] = system: Mycobacterium tuberculosis; test: Bactericidal activity against non-replicating Mycobacterium tuberculosis H37Rv Wayne model under hypoxic/oxygen depleted conditions assessed as log reduction after 4 days by serial dilution assay; type: functional
In short: (§2)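 Wayne hypoxia model. A mid-log 7H9 culture was diluted to about 10^5 cfu/mL, and 10 mL was sealed in 20 mL headspace vials. Vials were stirred slowly at 37 °C for 20–22 days, until methylene blue indicator (1.5 µg/mL) decolorized. Drug was then injected through the septum, and vials were incubated 4 more days at 37 °C. Tests were run in duplicate, with CFU counted on 7H10 agar plates.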

[3] = Cmax in Sprague-Dawley rat at 10 mg/kg, po; type: ADME, organism-based; set-up: dose 10 mg/kg, route oral; settings: in vivo; in short: as §1
[4] = system: Mycobacterium tuberculosis; test: Bactericidal activity against non-replicating Mycobacterium tuberculosis H37Rv Wayne model under hypoxic/oxygen depleted conditions assessed as log reduction at 10 ug/ml after 4 days by serial dilution assay; type: functional; in short: as §2
[5] = Elimination half life in Sprague-Dawley rat at 10 mg/kg, po; type: ADME, organism-based; set-up: dose 10 mg/kg, route oral; settings: in vivo, read-out: beta t1/2 (converted); in short: as §1
[6] = Inhibition of Swiss mouse liver ATP synthase after 1 hr
In short: (§3)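 Liver mitochondria came from an overnight-fasted adult Swiss mouse, isolated by differential centrifugation in sucrose/Tris-MOPS/EGTA buffer pH 7.4 and assayed the same day. Mitochondria (100 µg) were stirred at room temperature with 100 µM compound in Tris/HCl, sucrose, 5 mM MgCl2 and 100 µM diadenosine pentaphosphate, pH 7.4. The reaction was started with 1 mM ADP, 20 mM Pi and 50 mM succinate, stopped after 1 h with EDTA-TCA, and ATP was read by luciferase.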

[7] = Oral bioavailability in Sprague-Dawley rat at 10 mg/kg; type: ADME, organism-based; settings: in vivo; in short: as §1
Candida parapsilosis = test: Antifungal activity against Candida parapsilosis ATCC 22019 at 50 ug/ml; type: functional, organism-based
[8] = system: Mycobacterium tuberculosis; test: Antimycobacterial activity against Mycobacterium tuberculosis H37Rv infected in mouse chronic TB model assessed as log reduction in spleen at 173 umol/kg administered via esophageal cannula 6 times a week for 4 weeks relative to untreated control; type: functional
[9] = Tmax in Sprague-Dawley rat at 1 mg/kg, iv; type: ADME, organism-based; set-up: dose 1 mg/kg, route intravenous; settings: in vivo; in short: as §1
[10] = system: Mycobacterium tuberculosis; test: Antimycobacterial activity against Mycobacterium tuberculosis H37Rv infected in mouse chronic TB model assessed as log reduction in lungs at 173 umol/kg administered via esophageal cannula 6 times a week for 4 weeks relative to untreated control; type: functional
[11] = Volume of distribution at steady state in Sprague-Dawley rat at 1 mg/kg, iv; type: ADME, organism-based; set-up: dose 1 mg/kg, route intravenous; settings: in vivo, read-out: Vdss; in short: as §1
[12] = system: Mycobacterium tuberculosis; test: Antimycobacterial activity against Mycobacterium tuberculosis H37Rv infected in mouse chronic TB model assessed as log reduction in lungs at 87 umol/kg administered via esophageal cannula 6 times a week for 4 weeks relative to untreated control; type: functional
[13] = system: Mycobacterium tuberculosis H37Rv; test: Inhibition of Mycobacterium tuberculosis H37Rv ATP synthase assessed as reduction in total ATP content at 50 ug/ml after 18 hrs by bead-vortexing settling method
In short: (§4)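 H37Rv was declumped by bead-vortexing and settling, adjusted to McFarland 1, then diluted 100-fold. Portions of 1 mL in tubes with 0.5 mm glass beads were exposed to compound for 18 h at 37 °C. Samples were heated 8–10 min, chilled on ice, and bead-beater lysed. Cleared lysate ATP was measured by luciferase assay.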

Rattus norvegicus [14] = test: AUC in Sprague-Dawley rat at 10 mg/kg, po; type: ADME, organism-based, Plasma; set-up: dose 10 mg/kg, route oral; settings: in vivo; in short: as §1
[15] = system: Mycobacterium tuberculosis; test: Antimycobacterial activity against Mycobacterium tuberculosis H37Rv after 4 weeks by agar dilution assay; type: functional
In short: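 Agar dilution method. DMSO stocks (5 mg/mL) were serially diluted in DMSO, and 0.1 mL of each was mixed into 1.9 mL Middlebrook 7H10 agar with OADC and set as slants. Each tube received about 10^5 bacilli from a 3-week Lowenstein–Jensen culture suspended in saline with 0.05% Tween-80. Tubes were incubated at 37 °C for 4 weeks. MIC was the lowest concentration with no visible growth.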

[16] = AUC in Sprague-Dawley rat at 1 mg/kg, iv; type: ADME, organism-based; set-up: dose 1 mg/kg, route intravenous; settings: plasma; in short: as §1
[17] = Cmax in Sprague-Dawley rat at 1 mg/kg, iv; type: ADME, organism-based; set-up: dose 1 mg/kg, route intravenous; settings: in vivo; in short: as §1
Pseudomonas aeruginosa = test: Antibacterial activity against Pseudomonas aeruginosa ATCC BAA-427 at 50 ug/ml; type: functional, organism-based
Staphylococcus aureus = test: Antibacterial activity against Staphylococcus aureus ATCC 25923 at 50 ug/ml; type: functional, organism-based
Sporothrix schenckii = test: Antifungal activity against Sporothrix schenckii at 50 ug/ml; type: functional, organism-based
[18] = Mean residence time in Sprague-Dawley rat at 10 mg/kg, po; type: ADME, organism-based; set-up: dose 10 mg/kg, route oral; settings: in vivo; in short: as §1
Escherichia coli = test: Antibacterial activity against Escherichia coli ATCC 9637 at 50 ug/ml; type: functional, organism-based
[19] = Inhibition of Mycobacterium smegmatis TMC 607 ATP synthase incubated for 10 mins prior to NADH addition measured after 1 hr by luminescence assay; set-up: species or system Mycolicibacterium smegmatis
[20] = Cytotoxicity against African green monkey Vero cells after 72 hrs yb resazurin assay; type: cell-based; settings: chlorocebus sabaeus
In short: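 Vero cells were seeded overnight in RPMI with 10% heat-inactivated FBS at 37 °C, 5% CO2. Cells were exposed in triplicate to concentrations from 100 to 1.56 µg/mL for 72 h. Resazurin (0.1%) was then added for 4–5 h, and fluorescence was read at ex 530/em 590 nm. CC50 was derived from the fluorescence plot.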

Klebsiella pneumoniae = test: Antibacterial activity against Klebsiella pneumoniae ATCC 27736 at 50 ug/ml; type: functional, organism-based
[21] = system: Mycobacterium tuberculosis; test: Bactericidal activity against non-replicating Mycobacterium tuberculosis H37Rv Wayne model under hypoxic/oxygen depleted conditions assessed as log reduction at 100 ug/ml after 4 days by serial dilution assay; type: functional; in short: as §2
Rattus norvegicus [22] = test: Volume of distribution at steady state in Sprague-Dawley rat at 10 mg/kg, po; type: ADME, organism-based; set-up: dose 10 mg/kg, route oral; settings: in vivo; in short: as §1
[23] = system: Mycobacterium tuberculosis; test: Antimycobacterial activity against Mycobacterium tuberculosis H37Rv infected in mouse chronic TB model assessed as survival rate at 87 umol/kg administered via esophageal cannula 6 times a week for 4 weeks relative to untreated control; type: functional
In short: (§5)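 Male Balb/C mice (8–10 weeks, 18–20 g), ten per group, were infected intravenously with 5 × 10^6 CFU H37Rv in 0.2 mL. Dosing by gavage began on day 1, six times weekly for 4 weeks, with the last dose on day 28. Survival was followed to day 30. Survivors were sacrificed on day 30, and lung and spleen homogenates were plated on 7H10/OADC at 37 °C for 4–6 weeks. Results were compared with an untreated infected group.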

[24] = system: Mycobacterium tuberculosis; test: Antimycobacterial activity against Mycobacterium tuberculosis H37Rv infected in mouse chronic TB model assessed as survival rate at 173 umol/kg administered via esophageal cannula 6 times a week for 4 weeks relative to untreated control; type: functional; in short: as §5
[25] = Tmax in Sprague-Dawley rat at 10 mg/kg, po; type: ADME, organism-based; set-up: dose 10 mg/kg, route oral; settings: in vivo; in short: as §1
Rattus norvegicus [26] = test: Clearance in Sprague-Dawley rat at 10 mg/kg, po; type: ADME, organism-based; set-up: dose 10 mg/kg, route oral; settings: in vivo; in short: as §1
[27] = system: Trichophyton mentagrophytes; test: Antifungal activity against Trichophyton mentagrophytes at 50 ug/ml; type: functional, organism-based
[28] = Selectivity ratio of IC50 for Mycobacterium smegmatis TMC 607 ATP synthase to IC50 for Swiss mouse liver ATP synthase
Candida albicans = test: Antifungal activity against Candida albicans at 50 ug/ml; type: functional, organism-based
Cryptococcus neoformans = test: Antifungal activity against Cryptococcus neoformans at 50 ug/ml; type: functional, organism-based
[29] = system: Mycobacterium tuberculosis H37Rv; test: Inhibition of Mycobacterium tuberculosis H37Rv ATP synthase assessed as reduction in total ATP content at 12.5 ug/ml after 18 hrs by bead-vortexing settling method; in short: as §4
[30] = system: Mycobacterium tuberculosis; test: Antimycobacterial activity against Mycobacterium tuberculosis H37Rv infected in mouse chronic TB model assessed as log reduction in spleen at 87 umol/kg administered via esophageal cannula 6 times a week for 4 weeks relative to untreated control; type: functional
[31] = Selectivity index, ratio of CC50 for African green monkey Vero cells to MIC100 for Mycobacterium tuberculosis H37Rv; type: toxicity, cell-based; settings: read-out: Selectivity Index
In short: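 Selectivity index is CC50 from the Vero resazurin assay divided by the agar-dilution MIC against H37Rv.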

[32] = Elimination half life in Sprague-Dawley rat at 1 mg/kg, iv; type: ADME, organism-based; set-up: dose 1 mg/kg, route intravenous; settings: in vivo, read-out: beta t1/2 (converted); in short: as §1
[33] = system: Mycobacterium tuberculosis; test: Bactericidal activity against non-replicating Mycobacterium tuberculosis H37Rv Wayne model under hypoxic/oxygen depleted conditions assessed as log reduction at 50 ug/ml after 4 days by serial dilution assay; type: functional; in short: as §2
[34] = molecular target: ATP synthase (Mycobacterium tuberculosis) (UniProt P9WPU9+P9WPU5+P9WPU7+P9WPV5+P9WPS1+P9WPV1+P9WPV7+P9WPV3); test: Inhibition of Mycobacterium tuberculosis H37Rv ATP synthase assessed as reduction in total ATP content at 100 uM after 18 hrs by bead-vortexing settling method; type: protein-complex assay; in short: as §4
Mus musculus = organism: Mus musculus; test: Inhibition of Swiss mouse liver ATP synthase at 100 uM after 1 hr; in short: as §3
[35] = system: Mycolicibacterium smegmatis; test: Inhibition of Mycobacterium smegmatis TMC 607 ATP synthase at 100 uM incubated for 10 mins prior to NADH addition measured after 1 hr by luminescence assay
In short: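 Inverted membrane vesicles from M. smegmatis were diluted to 100 µg protein/mL in 50 mM MOPS pH 7.5 with 10 mM MgCl2. Vesicles were preincubated with compound for 10 min at room temperature with stirring, then given 2.5 mM NADH for 1 min. The reaction was started with 1 mM ADP plus 10 mM potassium phosphate and run for 1 h. It was quenched with EDTA/TCA, and ATP was read by luciferase luminescence.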

For `CCN(CC)Cc1cc(N(c2cc(C)nc3cc(Cl)ccc23)S(=O)(=O)c2cccc(Cl)c2Cl)ccc1O`, the clearance [1] was 1.17 mL/min/kg, the Activity (Aspergillus fumigatus) was “inactive” and the MIC100 [2] was 3.12 µg/mL (≈ 5.39 µM). It also gave a Cmax [3] of 616 ng/mL, a log10CFU/ml [4] of 1.14 and a half-life [5] of 4.2 h. The IC50 [6] was over 100000 nM, the bioavailability [7] was 1.72% and the Activity (Candida parapsilosis) was “inactive”. It also gave a log10cfu [8] of 2.12, a Tmax [9] of 5 min and a log10cfu [10] of 2.12. For the same compound, the Vd [11] was 0.84 L/kg, the log10cfu [12] was 1 and the inhibition [13] was 31%. It also gave an AUC (Rattus norvegicus [14]) of 2813 ng·h/mL, an MIC100 [15] of 3.12 µg/mL (≈ 5.39 µM) and an AUC [16] of 16400 ng·h/mL. The Cmax [17] was 2420 ng/mL, the Activity (Pseudomonas aeruginosa) was “inactive” and the Activity (Staphylococcus aureus) was “inactive”. The Activity (Sporothrix schenckii) was “inactive”, the MRT [18] was 6.69 h and the Activity (Escherichia coli) was “inactive”. The IC50 ([19]; read-out: IC50) was 510 nM, the CC50 at 72 h [20] was over 300 µg/mL and the Activity (Klebsiella pneumoniae) was “inactive”. It also gave a log10CFU/ml [21] of 2.34, a Vdss (Rattus norvegicus [22]) of 0.41 L/kg and a Survival [23] of 40%. For the same compound, the Survival [24] was 60%, the Tmax [25] was 0.5 h and the CL (Rattus norvegicus [26]) was 1 mL/min/kg. The Activity [27] was “inactive”, the Ratio IC50 [28] was over 155 and the Activity (Candida albicans) was “inactive”. For the same compound, the Activity (Cryptococcus neoformans) was “inactive”, the inhibition [29] was 60% and the log10cfu [30] was 1. The selectivity ratio [31] was over 96 and the half-life [32] was 8.84 h.

With `Cc1ncc([N+](=O)[O-])n1CCO` [METRONIDAZOLE] the MIC100 [2] was “inactive”, the log10CFU/ml [33] was 1.16 and the IC50 [19] was “Not Active”.

For `C(=NC1CCCCC1)=NC1CCCCC1` [DICYCLOHEXYLCARBODIIMIDE], the MIC100 [2] was “inactive”, the inhibition [34] was 30% and the log10CFU/ml [21] was 4.68. It also gave an inhibition (Mus musculus) of 83% and an inhibition [35] of 99.5%.
